# High-throughput results (PubChem)
# LMPTP inh – LMPTP (human) inhibition; AID 651560; P24666; hit rate 0.22% among 360,000; recombinant LMPTP-A, OMFP fluorogenic substrate, fluorescence intensity; inhibition, % at 20 µM;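 active = compounds that cut the enzyme signal by at least half of the control window in the single-dose screen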;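 note: plate controls were DMSO wells with enzyme plus substrate for no effect and substrate without enzyme for full effect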
# Target sequence (P24666 whole entry, looked up): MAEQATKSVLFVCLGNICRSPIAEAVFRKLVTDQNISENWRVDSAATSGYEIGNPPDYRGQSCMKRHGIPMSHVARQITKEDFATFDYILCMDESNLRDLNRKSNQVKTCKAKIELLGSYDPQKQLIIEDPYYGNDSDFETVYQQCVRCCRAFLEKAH
#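 Buffer or medium: Bis-Tris pH 6.0, DTT, detergent; Assay system: LMPTP-A enzyme; Quantity: 0.625 nM enzyme; Detection: endpoint fluorescence intensity; Times: 50 min dark incubation at room temperature; Controls: substrate-only low control, DMSO enzyme-plus-substrate high control; Doses: single 20 µM dose; Read-out: percent inhibition versus substrate-only and uninhibited controls; Reagent: 400 µM OMFP.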
# NadD block – NadD (S. aureus) enzyme inhibition | purified NadD enzyme, colorimetric absorbance read-out | inhibition, % at 20 µM | hit rate 0.78% among 360,000 | AID 602399; in the data active = inhibition above about 26%
# STEP block – STEP (human) phosphatase inhibition. AID 588621. recombinant STEP, OMFP fluorogenic substrate, fluorescence. hit rate 0.25% among 360,000. inhibition, % at 20 µM;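 active = inhibition at 20 µM, scaled per plate between control wells, above about 37%, limit read from the data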;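 note: 0% = DMSO with enzyme and substrate and 100% = substrate only without enzyme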
#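 System: STEP (striatal-enriched tyrosine phosphatase) enzyme, cell-free; medium: Bis-Tris pH 6.0 buffer with DTT, detergent; dosing: 20 µM, 1% DMSO; times: reaction 20 min, ambient temperature; detection: fluorescence, 480/540 nm; read-out basis: normalized % inhibition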
# Scp1 inh – Scp-1 (human) phosphatase inhibition | hit rate 0.88% among 340,000 | AID 493091 | Recombinant Scp1, phosphopeptide, malachite green phosphate absorbance | inhibition, % at 20 µM;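 active = inhibition above about 50% at 20 µM, limit read from the data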;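 note: plate controls were DMSO wells with enzyme for no effect and wells lacking enzyme for full effect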
# Target sequence (Q9GZU7 76-261 limits assumed): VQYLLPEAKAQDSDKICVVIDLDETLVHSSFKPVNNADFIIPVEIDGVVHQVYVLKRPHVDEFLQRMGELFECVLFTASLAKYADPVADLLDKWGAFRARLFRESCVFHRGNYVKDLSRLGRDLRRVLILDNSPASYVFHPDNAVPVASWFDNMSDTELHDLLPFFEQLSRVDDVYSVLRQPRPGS
#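 Times: enzyme reaction 45 min at room temperature, colour 5 min, stabilisation 30 min. Material: SCP-1 catalytic fragment, aa 76-261. Medium: Acidic Tris acetate buffer with magnesium and detergent. Signal: colorimetric free-phosphate detection, absorbance 630 nm. Read-out basis: % inhibition of SCP-1 phosphate liberation. Reagent: Phosphorylated 17-residue peptide substrate.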
# rCAG binder – binds r(CAG) RNA repeats | r(CAG) RNA repeat, TO-PRO-1 dye displacement fluorescence | inhibition, % at 3 µM | hit rate 1.3% among 370,000 | AID 651821;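 active = inhibition above the plate cutoff, the mean of all test compounds on that plate plus 3 SD, cut at about 35% in these data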;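 note: 0% = DMSO alone and 100% = 100 µM mitoxantrone as full dye displacement; higher means more dye released from RNA so lower well fluorescence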
# NadD inh conf – NadD (S. aureus) inhibition, single concentration confirmation | inhibition, % at 20 µM | shares compounds with NadD block | purified S. aureus NadD, colorimetric enzyme assay | hit rate 13% among 2,000; in the data active = inhibition mostly above about 42%, no sharp cut-off; inactive = mostly below about 42%
# Numbers without * were called inactive; . = no result given. Only some compounds are listed: those with a hit (about 2.6% of all), similar ones and a draw of the others.
SMILES,LMPTP inh,NadD block,STEP block,Scp1 inh,rCAG binder,NadD inh conf
Cc1cccc(C)c1NC(=O)CN1C(=O)S/C(=C\c2cccn2C)C1=O,0,5,2,2,3,.
O=C(Nc1ccccc1C(F)(F)F)OCCCN1CCC2(CCC(c3ccccc3)CC2)C1=O (centres undefined),.,.,.,.,3,.
O=C(Cc1c[nH]c2ccccc12)Nc1ccc(Nc2cccnc2)c(-c2ccc(-c3ccccc3)cc2F)c1,.,.,.,.,18,.
CCOC(=O)C1=C(CSc2nc(-c3ccccc3)ccc2C#N)OC(N)=C(C#N)C1c1cccnc1 (centres undefined),3,40*,-3,-4,8,8
O=C(O)c1nn(Cc2ncc(-c3cccc(Cl)c3)o2)c(=O)c2ccccc12,1,34*,2,-5,11,16
O=C(N/N=C\c1ccc(-c2ccccc2[N+](=O)[O-])o1)C1COc2cc3ccccc3cc2O1 (centres undefined),2,42*,4,-10,20,46
CCCCCCCCN1C(=O)[C@@H](CC(=O)NCCCOCCCC)C[C@@]2(C(=O)OC)C1=C[C@H](C(C)(C)C)O[C@@H]2C,.,.,.,.,6,.
COC[C@@H]1CCCN1c1cccc2c1S(=O)(=O)N1CC[C@H](C1)O2,.,.,.,.,0,.
CCCCCCCCCCCCN1[C@@H](CC(=O)O)c2cc(C(F)(F)F)ccc2S1(=O)=O,3,12,0,-6,28,.
N#Cc1c(NC(=S)NC(=O)c2ccccc2)sc2c1CCC2,28,9,2,-7,18,.
COC(=O)C1CCCN(C(=O)C(Cc2ccc3c(c2)OCO3)NC(C)=O)C1 (centres undefined),.,.,.,.,1,.
O=C(CSc1nc2ccccc2nc1N1CCCC1)N1CCN(C(c2ccccc2)c2ccccc2)CC1,.,.,.,.,8,.
COc1ccc(C2CC(c3ccccc3)=NN2C(=O)CN2N=NC3C(=O)N(c4cccc(F)c4)C(=O)C32)cc1 (centres undefined),1,40*,2,0,27,8
Cc1cc(-c2csc(N)n2)c(C)n1Cc1ccco1,9,31*,-2,6,18,2
CCOC(=O)c1[nH]c2ccc(OC)cc2c1NC(=O)/C=C/c1ccc2c(c1)OCO2,-1,-6,2,2,3,.
O=C(CNS(=O)(=O)c1ccc(Cl)s1)N1CCN(c2ccccn2)CC1,.,.,.,.,1,.
COC(=O)[C@H](CC(C)C)N(CCCc1cn(Cc2ccc(C)cc2)nn1)S(=O)(=O)c1ccccc1Br,.,.,.,.,2,.
COc1ccc(/C=C2/SC(=S)N(CCCC(=O)Nc3ccccc3C(=O)O)C2=O)cc1,2,9,3,-9,20,.
CC(C)C[C@H]1CN([C@@H](Cc2ccc(O)cc2)CN2CCC[C@@H]2CN2C(=S)NC[C@@H]2Cc2ccccc2)C(=S)N1CCc1ccccc1,3,32*,2,.,17,9
CC1=CC2=NC(=O)/C(=C\c3cc(C)n(-c4ccccc4F)c3C)C(=N)N2O1,-1,-6,-2,-9,4,.
Cc1cc(O)c(C(=O)/C=C/c2cccc([N+](=O)[O-])c2)c(=O)o1,7,35*,5,8,32,5
FC(F)(F)c1nnc(-c2ccccc2)nc1Sc1ccc(Cl)cc1,1,33*,2,-20,-1,-3
Cc1ccc(-c2cc(C(F)F)n3ncc(C(=O)Nc4c(C)nn(Cc5c(Cl)cccc5Cl)c4C)c3n2)cc1,2,32*,0,-5,5,0
CCCN(CCC)S(=O)(=O)c1ccc(C(=O)NNc2nc(-c3ccccc3)c3cc(Br)ccc3n2)cc1,-1,36*,-2,38,22,3
Cc1c(C(=O)O)cccc1-c1ccc(/C=C2\SC(=O)NC2=O)o1,-4,-5,6,12,1,.
SMILES,LMPTP inh,NadD block,STEP block,Scp1 inh,rCAG binder,NadD inh conf
CC(=O)CC1c2cc(F)ccc2C=C(c2ccsc2)N1c1ccc(C#Cc2cncn2C)cc1 (centres undefined),6,42*,.,.,16,38
Cc1c(C)c2ccc(OC(C)C(=O)N[C@@H](Cc3c[nH]c4ccccc34)C(=O)O)c(C)c2oc1=O (some centres undefined),1,2,2,4,34,.
Cc1ccccc1NC(=O)c1sc2nc3c(c(-c4ccco4)c2c1N)CCCC3,3,33*,0,-5,7,4
Cn1cc(C(=O)c2ccc(Cl)cc2Cl)cc1C(=O)N/N=C(\N)COc1ccc(Cl)cc1,4,32*,0,11,7,35
O=C(c1cc2sccc2n1Cc1ccc(F)cc1)N1CCN(c2nc3ccccc3s2)CC1,4,55*,1,13,4,32
S=C(Nc1ccc(Oc2ccc(NC(=S)NC3CCCCC3)cc2)cc1)NC1CCCCC1,-1,35*,2,-3,19,31
COc1cc(/C=C2\SC(=O)N(Cc3ccc(Cl)cc3)C2=O)cc([N+](=O)[O-])c1O,51*,37*,65*,59*,12,11
CCCn1c(N)c(N2CCCCC2)c(=O)n(CC(=O)Nc2ccccc2C)c1=O,-3,-2,0,-13,-5,.
O=C(CCS(=O)(=O)c1cc2c(cc1Br)CCN2C(=O)C1CC1)N1CCN(c2ccccn2)CC1,.,.,.,.,5,.
CCOC(=O)C1=C(C)c2ccccc2N(C(=O)OC)C1(C)C(=O)OCC (centres undefined),1,44*,2,98*,-1,69*
Cc1ccc(/C=N/NC(=O)c2cc3c(ccc4ccccc43)o2)o1,1,0,3,-5,14,.
Cc1ccc(-c2csc(Cc3nc(-c4ccc5c(c4)CCC(=O)N5)cs3)n2)cc1,3,33*,1,1,20,19
CCOc1ccc(C(=O)N/N=C/c2ccc(-c3ccc(S(=O)(=O)Nc4ncccn4)cc3)o2)cc1,2,33*,1,-3,57*,53*
COC(=O)[C@]12C[C@H](CC(=O)NCc3cccc(C(F)(F)F)c3)C(=O)N(Cc3ccco3)C1=C[C@H](C(C)C)O[C@@H]2C1CC1,.,.,.,.,0,.
CCOC(=O)C1=C(CSc2nc(-c3ccccc3)ccc2C#N)OC(N)=C(C#N)C1c1ccccc1 (centres undefined),2,37*,-7,-16,10,43
CSC1=NSC2=NC(=O)/C(=C\c3cccs3)C(=N)N12,0,0,2,-9,13,.
COC(=O)c1cc(-c2cc3ccccc3s2)c(=O)n2c1CCC2,.,.,.,.,2,.
CC(COc1ccc([N+](=O)[O-])cc1Cl)CN1CCC(C(O)(c2ccccc2)c2ccccc2)CC1 (centres undefined),.,.,.,.,4,.
